Results reported in ChEMBL document CHEMBL4609986 (Bioorg Med Chem, 2020).
pEC50: −log10 of the molar value.

Key:
[1] = molecular target: T1, Dual specificity tyrosine-phosphorylation-regulated kinase 1A (Homo sapiens, UniProt Q13627); experiment: Inhibition of human DYRK1A transfected in HEK293T cells co-transfected with Renilla plasmid, pGL3-NFAT and NFATc1 assessed as derepression of NFAT-dependent luciferase activity measured after 48 hrs by luciferase assay; type: cell-based, HEK-293T
Procedure, shortened: (§1)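 HEK293T cells transfected with PEI using DYRK1A, Renilla plasmid, IL-2-based pGL3-NFAT firefly reporter and NFATc1. Next day the same transfected population was split into 96-well plates; 6 h later cells were treated for 48 h (11-point dose curve, n = 4), then lysed. EC50 from firefly/Renilla ratio, 4-parameter agonist fit. CC50 from loss of constitutive Renilla signal, 4-parameter inhibitor fit.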

[2] = (§2) Cytotoxicity against human HEK293T cells transfected with DYRK1A co-tranfected with Renilla plasmid, pGL3-NFAT and NFATc1 assessed as reduction in luciferase activity by measuring cell number; type: cell-based, HEK-293T; procedure, shortened: as §1
Homo sapiens = species: Homo sapiens; experiment: Selectivity index, ratio of CC50 for human HEK293T cells transfected with DYRK1A co-tranfected with Renilla plasmid, pGL3-NFAT and NFATc1 assessed as reduction in luciferase activity by measuring cell number to EC50 for human DYRK1A transfected in HEK293T cells co-transfected with Renilla plasmid, pGL3-NFAT and NFATc1 assessed as derepression of NFAT-dependent luciferase activity measured after 48 hrs by luciferase assay; type: cell-based; procedure, shortened: as §1
HEK-293T = experiment: as §2; type: cell-based; conditions: hek-293t; procedure, shortened: as §1
[3] = molecular target: T1, Dual specificity tyrosine-phosphorylation-regulated kinase 1A; experiment: Inhibition of DYRK1A in human pancreatic islets assessed as induction of pancreatic beta-cells replication measured after 48 hrs by Hoechst 33342 staining based analysis
Procedure, shortened: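 Human islets (85-95% purity) rested 12 h in low-glucose DMEM with 10% FBS and 20 nM exendin-4. Dispersed to single cells and plated on 804G-conditioned-matrix 384-well plates for 48 h. Treated 48 h, then fixed with 4% PFA. Stained with anti-insulin, anti-Ki-67 and 4 μM Hoechst 33342; Ki67+Insulin+/Insulin+ scored by high-content imaging against per-plate cutoffs.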

[4] = Cytotoxicity against mouse R7T1 cells assessed as reduction in cell viability measured after 48 hrs by Hoechst 33342 staining based analysis
Procedure, shortened: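 Mouse R7T1 β-cells cultured in high-glucose DMEM with 10% FBS, doxycycline and pyruvate, plated at 25,000 cells/well. Treated in quadruplicate 6 h later (0.169–10,000 nM) for 48 h. Cells fixed in paraformaldehyde and stained with 4 μM Hoechst 33342; nuclei counted by high-content imaging.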

[5] = Selectivity index, ratio of CC50 for mouse R7T1 cells assessed as reduction in cell viability measured after 48 hrs by Hoechst 33342 staining based analysis to MEC for inhibition of DYRK1A in human pancreatic islets assessed as induction of pancreatic beta-cells replication measured after 48 hrs by Hoechst 33342 staining based analysis

Structure (SMILES) | pEC50 [1] | CC50 [2] | Ratio CC50/EC50 (Homo sapiens) | CC50 (HEK-293T) | MEC [3] | CC50 [4] | Selectivity Index [5]
CNC(=O)c1cnc2ccc(-c3cc(Cl)c(O)c(Cl)c3)nc2c1N[C@H]1CC[C@H](CN(C)C)CC1 | 8.22 | 36 nM | 6 |  |  |  | 
CN(C)C[C@H]1CC[C@H](Nc2c(C(N)=O)cnc3ccc(-c4cc(Cl)c(O)c(Cl)c4)nc23)CC1 | 7.82 | 69 nM | 4 |  |  |  | 
CCOC(=O)c1cnc2ccc(-c3cc(Cl)c(O)c(Cl)c3)nc2c1N[C@H]1CC[C@H](CN2CCOCC2)CC1 | 8.15 | 491 nM | 71 |  |  |  | 
CCCCNC(=O)c1cnc2ccc(-c3cc(Cl)c(O)c(Cl)c3)nc2c1N[C@H]1CC[C@H](CN2CCOCC2)CC1 | 8.40 | 79 nM | 18 |  |  |  | 
CCOC(=O)c1cnc2ccc(-c3ccc(N)cc3)nc2c1N[C@H]1CC[C@H](CN(C)C)CC1 | 5.68 | > 10000 nM | > 5 |  |  |  | 
CCOC(=O)c1cnc2ccc(-c3ccnc(O)c3)nc2c1N[C@H]1CC[C@H](CN(C)C)CC1 | 6.42 | 2360 nM | 6 |  |  |  | 
CCOC(=O)c1cnc2ccc(-c3ccc(C(N)=O)cc3)nc2c1N[C@H]1CC[C@H](CN(C)C)CC1 | 5.33 | > 10000 nM | > 2 |  |  |  | 
CCOC(=O)c1cnc2ccc(-c3ccc(O)cc3)nc2c1N[C@H]1CC[C@H](CN(C)C)CC1 | 6.52 |  | > 33 | > 10000 nM |  |  | 
CCOC(=O)c1cnc2ccc(-c3ccc(O)nc3)nc2c1N[C@H]1CC[C@H](CN(C)C)CC1 | 5.87 | > 10000 nM | > 7.5 |  |  |  | 
CCOC(=O)c1cnc2ccc(-c3cc(Cl)c(O)c(Cl)c3)nc2c1Nc1ccc(CN(C)C)cc1 | 7.59 | 3790 nM | 146 |  | 31 nM | 226 nM | 7.3
CCOC(=O)c1cnc2ccc(-c3ccnc(N)c3)nc2c1N[C@H]1CC[C@H](CN2CCCC2)CC1 | 6.97 | 756 nM | 7 |  |  |  | 
CCCNC(=O)c1cnc2ccc(-c3cc(Cl)c(O)c(Cl)c3)nc2c1N[C@H]1CC[C@H](CN(C)C)CC1 | 8.22 | 38 nM | 7 |  |  |  | 
CC(=O)c1cnc2ccc(-c3cc(Cl)c(O)c(Cl)c3)nc2c1N[C@H]1CC[C@H](C(N)=O)CC1 | 7.96 | 1660 nM | 153 |  | 125 nM | 231 nM | 1.8
CC(C)CNC(=O)c1cnc2ccc(-c3cc(Cl)c(O)c(Cl)c3)nc2c1N[C@H]1CC[C@H](CN(C)C)CC1 | 8.22 | 16 nM | 3 |  |  |  | 
CCOC(=O)c1cnc2ccc(-c3cc(Cl)c(O)c(Cl)c3)nc2c1N1CCOCC1 | 6.98 | 3680 nM | 35 |  |  |  | 
CCOC(=O)c1cnc2ccc(-c3ccc(C(=O)O)cc3)nc2c1N[C@H]1CC[C@H](CN(C)C)CC1 | 6.00 | > 10000 nM | > 10 |  |  |  | 
CCOC(=O)c1cnc2ccc(-c3ccnc(N)c3)nc2c1N[C@H]1CC[C@H](CN2CCCCC2)CC1 | 6.94 | 1350 nM | 12 |  |  |  | 
CCOC(=O)c1cnc2ccc(-c3ccnc(N)c3)nc2c1N[C@H]1CC[C@H](CN(C)C)CC1 | 7.23 | 1130 nM | 19 |  | 22 nM | 328 nM | 15

Structure (SMILES) | pEC50 [1] | CC50 [2] | Ratio CC50/EC50 (Homo sapiens) | CC50 (HEK-293T) | MEC [3] | CC50 [4] | Selectivity Index [5]
CCOC(=O)c1cnc2ccc(-c3cc(Cl)c(O)c(Cl)c3)nc2c1N1CCC(C)CC1 | 6.91 | > 10000 nM | > 82 |  |  |  | 
CCOC(=O)c1cnc2ccc(-c3ccnc(C)c3)nc2c1N[C@H]1CC[C@H](CN(C)C)CC1 |  | > 10000 nM | > 7 |  |  |  | 
CCOC(=O)c1cnc2ccc(-c3cc(Cl)c(O)c(Cl)c3)nc2c1N[C@H]1CC[C@H](C(=O)N2CCOCC2)CC1 | 7.01 | 3010 nM | 21 |  | 250 nM | 2080 nM | 8.3
NC(=O)[C@H]1CC[C@H](Nc2c(CO)cnc3ccc(-c4cc(Cl)c(O)c(Cl)c4)nc23)CC1 | 6.17 | > 10000 nM | > 15 |  |  |  | 
CCOC(=O)c1cnc2ccc(-c3cc(Cl)c(O)c(Cl)c3)nc2c1N[C@H]1CC[C@H](C(N)=O)CC1 | 5.90 | > 10000 nM | > 8 |  |  |  | 
CCOC(=O)c1cnc2ccc(-c3cc(Cl)c(O)c(Cl)c3)nc2c1N[C@H]1CC[C@H](C)CC1 | < 5.00 | > 10000 nM |  |  |  |  | 
CCNC(=O)c1cnc2ccc(-c3cc(Cl)c(O)c(Cl)c3)nc2c1N[C@H]1CC[C@H](CN(C)C)CC1 | 8.22 | 39 nM | 7 |  |  |  | 
CCOC(=O)c1cnc2ccc(-c3cc(Cl)c(O)c(Cl)c3)nc2c1N[C@H]1CC[C@H](N)CC1 | 8.05 | 44 nM | 5 |  |  |  | 
CCOC(=O)c1cnc2ccc(-c3cc(C)nc(C)c3)nc2c1N[C@H]1CC[C@H](CN(C)C)CC1 | < 5.00 | > 10000 nM |  |  |  |  | 
CC(C)CCNC(=O)c1cnc2ccc(-c3cc(Cl)c(O)c(Cl)c3)nc2c1N[C@H]1CC[C@H](CN(C)C)CC1 | 8.52 | 21 nM | 8 |  |  |  | 
CCOC(=O)c1cnc2ccc(-c3cc(Cl)cc(Cl)c3)nc2c1N[C@H]1CC[C@H](CN(C)C)CC1 | < 5.00 | > 10000 nM |  |  |  |  | 
CN(C)C[C@H]1CC[C@H](Nc2c(C(=O)N3CCOCC3)cnc3ccc(-c4cc(Cl)c(O)c(Cl)c4)nc23)CC1 | 6.19 |  | > 16 | > 10000 nM |  |  | 
CN(C)C[C@H]1CC[C@H](Nc2c(C(=O)N(C)C)cnc3ccc(-c4cc(Cl)c(O)c(Cl)c4)nc23)CC1 | 6.45 |  | > 28 | > 10000 nM |  |  | 
NC(=O)C[C@H]1CC[C@H](Nc2c(CO)cnc3ccc(-c4cc(Cl)c(O)c(Cl)c4)nc23)CC1 | 7.13 | 1970 nM | 27 |  | 500 nM | 1080 nM | 2.2
CCOC(=O)c1cnc2ccc(-c3cc(Cl)c(O)c(Cl)c3)nc2c1N1CCNCC1 | 7.14 | 10000 nM | > 137 |  | 250 nM | > 10000 nM | >40
CCOC(=O)c1cnc2ccc(-c3cc(Cl)c(O)c(Cl)c3)nc2c1N1CCCCC1 | 6.69 | 3460 nM | 17 |  |  |  | 
CCCCCNC(=O)c1cnc2ccc(-c3cc(Cl)c(O)c(Cl)c3)nc2c1N[C@H]1CC[C@H](CN(C)C)CC1 | 8.30 | 19 nM | 4 |  |  |  | 
CCOC(=O)c1cnc2ccc(-c3cc(Cl)c(O)c(Cl)c3)nc2c1N[C@H]1CC[C@H](CO)CC1 | 7.00 | 2670 nM | 27 |  | 250 nM | 785 nM | 3.1
